Test results taken from ChEMBL document CHEMBL1145239 (Bioorg Med Chem Lett, 2005).

molecular target: Dipeptidyl peptidase 4 (Rattus norvegicus, UniProt P14740); assay: Inhibitory concentration against rat dipeptidylpeptidase IV
Procedure, shortened: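 DPP-IV activity in rat plasma (10-fold diluted) by fluorescence with Gly-Pro-MCA substrate (100 µmol/L solution added); buffer PBS with 0.003% Brij-35. Inhibitor at various concentrations, room temperature, 60 min. Inhibition relative to solvent control; IC50 by logistic analysis.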

Dipeptidyl peptidase 4, sequence (P14740 whole entry): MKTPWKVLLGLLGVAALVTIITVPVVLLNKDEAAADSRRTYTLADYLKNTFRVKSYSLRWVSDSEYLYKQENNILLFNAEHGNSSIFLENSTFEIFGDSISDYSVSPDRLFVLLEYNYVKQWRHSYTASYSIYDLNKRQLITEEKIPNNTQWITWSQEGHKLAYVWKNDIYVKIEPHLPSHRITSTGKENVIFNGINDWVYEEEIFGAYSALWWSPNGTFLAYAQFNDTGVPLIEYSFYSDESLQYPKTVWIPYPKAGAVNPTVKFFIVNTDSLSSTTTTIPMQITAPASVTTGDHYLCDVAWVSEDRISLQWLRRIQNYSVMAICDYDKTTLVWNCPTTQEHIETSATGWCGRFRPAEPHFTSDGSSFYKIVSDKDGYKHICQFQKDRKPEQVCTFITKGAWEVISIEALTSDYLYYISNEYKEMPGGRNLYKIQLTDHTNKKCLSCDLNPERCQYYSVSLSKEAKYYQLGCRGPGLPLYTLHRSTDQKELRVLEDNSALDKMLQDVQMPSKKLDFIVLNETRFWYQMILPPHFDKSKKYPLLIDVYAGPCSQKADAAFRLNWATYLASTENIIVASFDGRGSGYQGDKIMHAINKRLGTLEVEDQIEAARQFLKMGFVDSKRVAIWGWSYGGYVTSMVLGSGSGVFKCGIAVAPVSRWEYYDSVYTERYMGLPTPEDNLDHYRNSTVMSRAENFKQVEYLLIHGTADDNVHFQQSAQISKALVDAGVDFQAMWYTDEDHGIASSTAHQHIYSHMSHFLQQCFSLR

SMILES | IC50 [nM]
N#C[C@@H]1CCCN1C(=O)[C@@H]1C[C@H](N)CN1 | 9.1
N#C[C@@H]1CCCN1C(=O)[C@@H]1C[C@H](NC2CCCCC2)CN1 | 3.6
N#C[C@@H]1CCCN1C(=O)[C@@H]1C[C@H](NS(=O)(=O)c2ccccc2)CN1 | 3.9
N#C[C@@H]1CCCN1C(=O)[C@@H]1C[C@H](NCCc2ccccc2)CN1 | 1.5
COc1ccc(N[C@@H]2CN[C@H](C(=O)N3CCC[C@H]3C#N)C2)cc1 | 0.28
N#C[C@@H]1CCCN1C(=O)[C@@H]1C[C@H](NCc2ccccc2)CN1 | 3
N#Cc1ccc(N[C@@H]2CN[C@H](C(=O)N3CCC[C@H]3C#N)C2)cc1C#N | 0.17
N#Cc1ccc(N[C@@H]2CN[C@H](C(=O)N3CCC[C@H]3C#N)C2)cc1 | 0.26
N#C[C@@H]1CCCN1C(=O)[C@@H]1C[C@H](NC(=O)Nc2ccccc2)CN1 | 1.1
COc1ccc(N[C@@H]2CN[C@H](C(=O)N3CCC[C@H]3C#N)C2)cc1OC | 0.24
N#C[C@@H]1CCCN1C(=O)[C@@H]1C[C@H](NC(=O)c2ccccc2)CN1 | 3.8
